Efflux pump mplx – inhibitors of Candida antifungal efflux pumps expressed in yeast | hit rate 0.44% among 330,000 | inhibition, % at 10 µM | AID 485275 | S. cerevisiae Candida pump triplex, Nile Red efflux;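 active = plate passing quality check with inhibition over a set limit, or well fluorescence over plate mean plus 4 SD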;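 note: Nile Red retained in pooled yeast measured as flow cytometry median fluorescence; 0% = buffer negative control and 100% = Enniatin B positive control; higher means more Nile Red kept so more efflux inhibition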
CaV13 ICDI inh – Primary screen for inhibitors of IQ motif and Ca2+-dependent inactivation inhibitor domain binding in CACNA1D, Förster resonance energy transfer in living cells, … | HEK cells, CFP/YFP FRET ICDI-IQ, plate reader, 10 min; percent FRET-ratio fall versus neutral wells | inhibition, % at 12.3 µM | hit rate 0.098% among 340,000;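 active = mean replicate inhibition of at least 30% and at least 1% of replicates passing that level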;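 note: 0% = median of the neutral control wells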
FN deposit inh – fibronectin deposition inhibition; AH1F fibroblasts, Alexa488-fibronectin deposition fluorescence, overnight; inhibition, % at 12.6 µM; hit rate 0.086% among 350,000; AID 743247;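 active = mean inhibition across replicates of 30% or more, regardless of how many single replicates reach that level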;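 note: positive control wells lacked labelled fibronectin entirely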
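Material: AH1F fibroblasts assembling fluorescent fibronectin matrix; amount: 10000 AH1F cells/well; medium: DMEM, 2% serum; reagent: Alexa488-fibronectin, 24 nM final in well; dosing: single compound dose, delivered by pin transfer; incubation: 1 h adhesion, overnight exposure; detection: fluorescence after three HBSS washes, excitation 485 nm, emission 525 nm; measure: fibronectin deposition inhibition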
SR-BI uptake up – enhances SR-BI lipid uptake from DiI-HDL | hit rate 0.096% among 320,000 | CHO ldlA[mSR-BI] cells, DiI-HDL uptake fluorescence, 3 h; 100 = double the neutral-control signal | AID 504775 | activation, % at 12.5 µM;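 active = mean replicate activation of at least 60% and every replicate at or above 60%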;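 note: 0% = median plate neutral-control signal and 100% = twice that signal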
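Test system: SR-BI-overexpressing, LDLR-lacking CHO cells. Measured by: DiI fluorescence, bottom read. Medium: Ham's F12 with 0.5% BSA, HEPES 25 mM, pH 7.4. Timing: 3 h uptake period with compound, 37 °C.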
SR-BI DiI inh – blocks mouse SR-BI lipid uptake from DiI-HDL; hit rate 0.96% among 320,000; ldlA[mSR-BI] CHO cells, DiI-HDL uptake fluorescence, 3 h; Q61009; AID 488896; inhibition, % at 12.5 µM;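 active = mean replicate inhibition of at least 70% and a set share of replicates each scoring 70 or more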;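 note: 0% = median of neutral control wells and 100% = median of positive control wells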
Target sequence (Q61009 whole entry, looked up): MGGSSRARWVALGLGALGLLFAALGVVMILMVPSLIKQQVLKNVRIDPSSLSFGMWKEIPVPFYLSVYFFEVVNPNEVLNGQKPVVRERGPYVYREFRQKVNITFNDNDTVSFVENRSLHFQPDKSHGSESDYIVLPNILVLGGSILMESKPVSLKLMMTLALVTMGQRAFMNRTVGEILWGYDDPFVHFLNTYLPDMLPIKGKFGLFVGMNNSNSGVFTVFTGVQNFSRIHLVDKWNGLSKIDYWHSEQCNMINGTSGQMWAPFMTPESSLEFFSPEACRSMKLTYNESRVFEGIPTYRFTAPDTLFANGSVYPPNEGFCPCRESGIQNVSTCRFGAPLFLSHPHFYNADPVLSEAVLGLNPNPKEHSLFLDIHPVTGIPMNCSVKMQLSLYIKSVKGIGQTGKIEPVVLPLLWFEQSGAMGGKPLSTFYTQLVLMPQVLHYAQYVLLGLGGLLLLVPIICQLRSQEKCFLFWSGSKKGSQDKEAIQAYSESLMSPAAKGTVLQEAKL
Starred values were filed as active, the others as inactive; . = no result shown; + = active, no number. Compounds with a hit are over-represented: about 1.2% of the library has one in this group of screens.

SMILES	Efflux pump mplx	CaV13 ICDI inh	FN deposit inh	SR-BI uptake up	SR-BI DiI inh
C[C@H]1CN(C)C(=O)c2cccnc2O[C@H]1CN(C)S(C)(=O)=O	.	.	4.8	.	.
COc1cc(N2C(=O)C=CC2=O)c(OC)cc1Cl	0.2	-17.8	34.8*	2.8	-2.8
COc1cccc2sc3cc(NCc4ccc5c(c4)OCO5)ccc3c(=O)c12	0.0	12.2	-2.2	-22.1	22.1
CCOCCOC(=O)c1[nH]c2c(c1C)C(=O)CC(c1ccc(OC)c(OC)c1)C2 (configuration not stated)	-0.1	-19.7	1.7	-38.9	38.9
CC1(C)Cc2c(C#N)c(SCC(=O)c3ccccc3)nc(N3CCOCC3)c2CS1	0.0	-5.2	48.2*	-20.7	20.7
O=C(N/N=C/c1ccncc1)c1cccc(NC(=O)c2ccc(Cl)cc2)c1	-0.1	-17.6	-18.3	-62.4	62.4
CCN(CC)c1ccc(/C=C/c2nc3ccccc3s2)cc1	1.0*	.	.	.	.
Cc1ccn2cc(-c3ccc(NC(=O)c4ccco4)cc3)nc2c1	-0.1	-4.4	32.1*	-39.0	39.0
CCOc1ccc(CCNC(=O)c2cc([N+](=O)[O-])ccc2N2CCOCC2)cc1OCC	0.3	-5.0	-2.0	-39.5	39.5
CCCCc1c(C)nc(Nc2ccc(OC)cc2)[nH]c1=O	-0.1	-5.2	-7.6	60.3*	-60.3
COc1cc2nc(NC(=O)c3ccccc3)[nH]c(=O)c2cc1OC	0.0	-5.0	2.3	-68.7	68.7
CSc1cccc(NC(=O)/C=C/c2ccccc2)c1	0.2	-8.5	-4.6	-57.5	72.8*
CC(C)CC#Cc1cnc2c(c1)C(=O)N([C@@H](C)CO)C[C@H](C)[C@H](CN(C)C(=O)c1ccc(F)cc1)O2	.	.	-2.3	.	.
CCCNC(=O)N1C[C@H]2[C@@H](c3ccccc31)[C@@H](CO)N2CC1CCCCC1	.	.	1.7	.	.
O=c1c2ccccc2n(CC(O)CN2CCCCC2)c2ccccc12 (configuration not stated)	0.1	+	7.8	13.1	-13.1
CC(/C=C/c1ccccc1)=N/NC(=O)c1nc2nc(C)cc(C)n2n1	0.2	-5.0	-0.8	-6.1	6.1
COc1cc(OC)c(OC)cc1/C=C1\CCC/C(=C\c2cc(OC)c(OC)cc2OC)C1=O	.	-27.3	8.3	-43.8	43.8
O=C(Nc1cccc(NC(=O)c2ccc(F)cc2)c1)c1ccc(F)cc1	-0.1	-6.7	11.5	-76.2	76.2*
COc1ccc(OCc2cc(C(=O)N(C)C3CCOCC3)no2)c2ccccc12	0.1	-3.0	6.9	11.1	-11.1
CCOC(=O)N/N=C/c1cn(CCCOc2ccc(C)cc2)c2ccccc12	0.5	-3.2	1.5	-71.5	71.5*
Cc1ccc(OCC(=O)Nc2cccc(S(=O)(=O)N3CCCCC3)c2)c([N+](=O)[O-])n1	-0.8	-4.8	4.0	-19.4	19.4
CCOC(=O)c1cc(-c2ccc(OC)cc2)nc2c1c(C)nn2CCC#N	0.1	-6.1	.	-73.9	73.9*
CCCc1nc2ccc(NC(=O)NCCC(=O)OCC)cc2c(=O)n1Cc1ccc(Cl)cc1	0.0	-3.8	10.3	-71.6	71.6*
Cc1cc(NC(=O)c2ccccc2)n(-c2nc3ccccc3[nH]2)n1	0.0	-3.6	-1.2	-63.7	63.7
O=C(C[C@@H]1CC[C@@H](NC(=O)c2ccccc2)[C@H](CO)O1)Nc1ccc(-c2ccccc2)cc1	.	.	-20.9	.	.
SMILES	Efflux pump mplx	CaV13 ICDI inh	FN deposit inh	SR-BI uptake up	SR-BI DiI inh
Cc1cc(C(=O)N/N=C/c2c(C)[nH]n(-c3ccccc3)c2=O)n[nH]1	-0.1	-2.2	1.3	-33.2	33.2
CCc1cc(=O)oc2cc3occ(-c4ccc(OC)c(F)c4)c3cc12	0.1	-2.5	3.4	-59.1	76.4*
CCC(=O)Nc1ccc(-c2ccc(NC(=O)CC)c(OC)c2)cc1OC	-0.2	-4.8	0.0	-82.9	82.9*
Cc1cc(NC(=O)c2cccs2)n(-c2nc3ccccc3[nH]2)n1	0.0	-3.0	-0.2	-93.2	93.2*
O=C(Nc1ccccc1N1CCN(C(=O)c2ccc(Cl)cc2)CC1)c1cccc(F)c1	-0.7	-5.4	3.0	-73.7	73.7*
CCn1c(Cn2nnc(-c3ccccc3)n2)nnc1SCC(=O)Nc1cccc(C)c1C	0.0	.	.	-75.8	75.8*
